HGIII-sPLA2 inh: human group III sPLA2 inhibitors, primary screen, biochemical, QFRET, BODIPY PC-A2 liposome substrate | AID 743126, 2013 | QFRET BODIPY PC-A2 liposome hydrolysis, fluorescence | inhibition, % at 12.2 µM | 370,000 compounds, 0.56% hits | Group 3 secretory phospholipase A2 (Homo sapiens), Q9NZ20;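 active = inhibition above mean plus 3 SD of compounds lying within the high and low control bounds, cut at about 19% in these data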;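 note: 0% = median of test compound wells and 100% = no enzyme DMSO wells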
M18AAP inhibitor: PfM18AAP inhibitors, malaria aminopeptidase, primary screen, biochemical, QFRET, recombinant enzyme; M18 aspartyl aminopeptidase (Plasmodium falciparum 3D7); H-Glu-NHMec fluorogenic cleavage; inhibition, % at 7.35 µM; 290,000 compounds, 1.2% hits;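 active = inhibition above the campaign mean inhibition over all tested compounds plus 3 SD, cut at about 28% in these data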;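 note: 0% = plate median of test compound wells and 100% = 2 mM ZnCl2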
m5-HT2A agonist: mouse Htr2a agonists via beta-arrestin recruitment, primary screen, cell-based, luminescence. CHO-K1 mHTR2A beta-arrestin complementation; percent of 30 µM serotonin response. activation, % at 7.6 µM. 360,000 compounds, 0.66% hits. 5-hydroxytryptamine receptor 2A (Mus musculus), P35363;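 active = activation above a run cutoff, the mean activation of all tested compounds plus 3 SD, cut at about 14% in these data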;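 note: 0% = plate median of compound wells and 100% = 30 µM serotonin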
Hep lipid drop: inhibitors of hepatocyte lipid droplet formation, primary screen, imaging, high-throughput imaging, BODIPY stain | AML12 mouse hepatocytes, oleate lipid droplets | inhibition, % at 6.5 µM | 240,000 compounds, 0.4% hits;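 active = lipid droplet intensity inhibited by at least 50%, with more than 500 cells counted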
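Test system: AML12 hepatocytes (mouse); reagent: oleate loading, 100 µM; dosing: one dose, 6.5 µM compound; incubation: overnight exposure; signal: fluorescence imaging, 20x objective, two fields per well; read-out basis: % inhibition of corrected integrated BODIPY droplet signal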
NRP1-CendR mod: modulators of CendR peptide binding to NRP-1, primary screen, biochemical, fluorescence polarization, uHTS | Neuropilin-1 (Homo sapiens), O14786 | FAM-RPARPAR peptide binding to NRP-1 | inhibition, % at 25 µM | 360,000 compounds, 0.85% hits;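 active = inhibition or corrected inhibition above about 18%, plus a signal ratio from 0.5 to 1.5, limit read from the data, passing the limit was not always enough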
Target sequence (O14786 whole entry, looked up): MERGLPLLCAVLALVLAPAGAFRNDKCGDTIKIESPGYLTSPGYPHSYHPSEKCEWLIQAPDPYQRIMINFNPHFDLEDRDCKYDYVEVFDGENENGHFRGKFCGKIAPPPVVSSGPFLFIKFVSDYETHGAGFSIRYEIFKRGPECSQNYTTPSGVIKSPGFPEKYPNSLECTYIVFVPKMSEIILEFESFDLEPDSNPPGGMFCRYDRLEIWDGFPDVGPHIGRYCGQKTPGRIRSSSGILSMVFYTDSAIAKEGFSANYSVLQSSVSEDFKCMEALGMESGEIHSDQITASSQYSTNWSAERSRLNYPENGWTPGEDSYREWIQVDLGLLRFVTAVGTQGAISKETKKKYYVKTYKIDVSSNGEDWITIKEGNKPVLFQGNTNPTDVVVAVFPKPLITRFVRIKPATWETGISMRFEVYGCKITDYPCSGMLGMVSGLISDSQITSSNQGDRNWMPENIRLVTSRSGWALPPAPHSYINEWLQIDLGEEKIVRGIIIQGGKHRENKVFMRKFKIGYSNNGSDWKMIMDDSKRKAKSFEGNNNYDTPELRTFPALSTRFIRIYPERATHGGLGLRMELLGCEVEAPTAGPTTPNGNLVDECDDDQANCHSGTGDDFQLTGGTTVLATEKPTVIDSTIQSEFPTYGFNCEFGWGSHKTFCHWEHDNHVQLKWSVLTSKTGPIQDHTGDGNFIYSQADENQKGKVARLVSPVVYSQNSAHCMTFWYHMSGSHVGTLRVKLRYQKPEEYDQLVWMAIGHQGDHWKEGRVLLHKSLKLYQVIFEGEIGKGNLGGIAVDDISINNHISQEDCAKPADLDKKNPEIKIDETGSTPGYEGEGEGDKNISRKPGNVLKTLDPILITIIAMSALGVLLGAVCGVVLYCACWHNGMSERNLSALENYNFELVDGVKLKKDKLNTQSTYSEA
Arrestin-AP2 inh: inhibitors of beta-arrestin/AP2 binding, primary screen, biochemical, GPCR trafficking, flow cytometry. beta-arrestin 1 C-terminal peptide binding to AP2 beta2-adaptin appendage (human). FITC-arrestin peptide / GST-AP2 beads; AP2 beta2 appendage carries R879A mutation. inhibition, % at 10 µM. 340,000 compounds, 0.31% hits. AID 504490, 2011;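 active = inhibition above a set limit, near 3 SD of compounds lacking own fluorescence, cut at about 54% in these data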;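 note: plate controls were DMSO wells for no effect and 5 µM unlabelled arrestin peptide for full effect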
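Material – AP2 appendage R879A on GSH beads · Buffer or medium – PBS with 0.05% Tween 20 and 0.1% BSA · Probe or stimulus – fluorescein-tagged arrestin peptide at 50 nM final · Incubation – compound with beads 12 min RT, then probe 1 h RT · Detection – high-throughput flow cytometry of beads, ex 488, em 535 nm · Evaluation – percent response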
sPLA2 confirm: human group III sPLA2 inhibitors, confirmation, biochemical, QFRET, triplicate | inhibition, % at 12.2 µM | recombinant hGIII-sPLA2, BODIPY PC-A2 QFRET fluorescence | 2,000 compounds, 34% hits | shares compounds with HGIII-sPLA2 inh | AID 743280, 2014;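 active = mean inhibition across triplicates above the hit cutoff set in the earlier primary screen, cut at about 19% in these data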;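 note: 0% = enzyme with DMSO and 100% = DMSO wells lacking enzyme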
535nm interf: 535nm fluorescence optical interference, confirmation, artefact control for HGIII-sPLA2 inhibitor project, biochemical, QFRET; shares compounds with HGIII-sPLA2 inh; BODIPY FL product fluorescence interference; inhibition, % at 12.2 µM; 2,000 compounds, 8.5% hits; AID 743282, 2014;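 active = average inhibition above the solvent-only control mean plus 3 SD, cut at about 6% in these data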;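 note: 0% = DMSO with substrate plus product and 100% = DMSO with substrate alone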
535nm interf DR: 535nm fluorescence optical interference, dose response, artefact control for HGIII-sPLA2 inhibitor project, biochemical, QFRET | 240 tested, under 10 active | AID 743455, 2014 | BODIPY FL product fluorescence interference, cell-free | shares compounds with HGIII-sPLA2 inh | IC50, µM;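 active = IC50 at or below 10 µM; inactive = IC50 above 10 µM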
An asterisk follows results filed as active; nt = no result shown. The list is not random: actives were taken first. Their share in the collection is about 3.3%.

SMILES | HGIII-sPLA2 inh | M18AAP inhibitor | m5-HT2A agonist | Hep lipid drop | NRP1-CendR mod | Arrestin-AP2 inh | sPLA2 confirm | 535nm interf | others
CC1(C)CC(=O)C(N=Nc2ccc(C(F)(F)F)cc2[N+](=O)[O-])=C(O)C1 | 20* | 2 | 10 | -8 | 9 | -8 | 10 | -4
O=C(NCC1CCCO1)c1cccc(NS(=O)(=O)c2ccc(Br)cc2)c1 (configuration not stated) | -4 | nt | 4 | nt | -4 | 29 | nt | nt
CC(C)Oc1ccc(C(=O)Nc2ccc(N(C)C)cc2)cc1 | 19* | -2 | -3 | nt | 3 | 17 | 15 | -6
COCCNC(=S)N/N=C(\C)c1ccccc1O | 43* | 22 | 3 | 4 | 2 | 38 | 22* | 2
CCOc1ccc(NC(=S)NN2C(C)CCCC2C)cc1 (configuration not stated) | 22* | -1 | 4 | -10 | -14 | -1 | 11 | -3
N/C(=N\N=C\c1ccc(O)cc1)c1nonc1N | 2 | -1 | -5 | 3 | 4 | -15 | nt | nt
COc1ccc2c(c1)[C@@]1(OCCC=C[C@H]1C)C(=O)N2Cc1ccccc1C(F)(F)F | 6 | nt | nt | nt | nt | nt | nt | nt
CCCCCCCCNC(=S)NCCN1CCCCC1 | 23* | 1 | -8 | 6 | 5 | 11 | 21* | -16
CCS(=O)(=O)Nc1ccc2c(c1)C(=O)N(C)[C@@H]1CC[C@H](CC(=O)N[C@@H]3CCN(Cc4ccccc4)C3)O[C@H]1CO2 | 20* | nt | nt | nt | nt | nt | -1 | -12
COc1cccc(C(=O)Nc2c[nH]c(=O)[nH]c2=O)c1 | 21* | -1 | 0 | -9 | 6 | -10 | 3 | -5
COC(=O)C1=C(C)N(Cc2ccc(C(F)(F)F)cc2)C(=NCc2ccccc2C(F)(F)F)NC1c1ccccc1C(F)(F)F (configuration not stated) | 4 | nt | nt | nt | nt | nt | nt | nt
COc1cc(C(=O)NCCC(=O)NCCN2CCOCC2)cc(OC)c1OC | nt | -4 | -4 | nt | -8 | 0 | nt | nt
CC(=O)Nc1cccc(Cn2cccn2)c1 | 4 | 11 | nt | -28 | nt | nt | nt | nt
CN(CCCS(=O)(=O)[O-])c1ccc(/C=C/c2ccc3ccccc3[n+]2C)cc1 | 21* | 24 | -9 | -7 | 15 | -22 | 6 | -7
COc1ccc(C(=O)NCC(=O)NCC(=O)OCC(=O)c2ccc(C)cc2)cc1 | -1 | -12 | -4 | 5 | 16 | -8 | nt | nt
CC1CN(C(=O)C2CC2)C(C)CN1C(=O)C1CC1 (configuration not stated) | 25* | 1 | 3 | 0 | 4 | -6 | -7 | -1
O=C1NC[C@@H](CCCCN2C[C@H](Cc3ccc(O)cc3)N(CCC3CCCCC3)C(=O)C2=O)N(CC2CCCCC2)C1=O | -10 | nt | 0 | nt | -8 | nt | nt | nt
COCc1ccc(C(=O)N2CCCC(Nc3ccc(C(C)C)cc3)C2)o1 (configuration not stated) | -3 | 17 | -6 | 8 | 3 | -5 | nt | nt
O=C(NNC(=S)Nc1ccc(C(=O)O)c(O)c1)c1ccncc1 | 20* | nt | 5 | nt | -24 | 2 | 6 | -3
CC1CCc2nc3sc4c(c3c(N)c2C1)CCCC4 (configuration not stated) | 20* | 5 | 0 | 19 | -12 | -2 | 11 | -5
O=c1cc(C(F)(F)C(F)F)oc2ccccc12 | 25* | -9 | -2 | -15 | -7 | 10 | -2 | -6
CN(C)c1ccc(Nc2ccc([N+](=O)[O-])cn2)cc1 | 39* | 0 | -6 | -11 | -15 | 11 | 44* | 6.5*
COc1ccc(/C(C)=N/NC(=O)c2cccc(S(=O)(=O)N3CCCC3)c2)c(O)c1 | 35* | nt | 3 | nt | 12 | 1 | 24* | -6
O=C(CCC1CCCC1)N=C1SC2CS(=O)(=O)CC2N1c1ccccc1F (configuration not stated) | -1 | -7 | -3 | 1 | 10 | -6 | nt | nt
O=C1N=C(N2CCOCC2)S/C1=C/c1ccc(-c2ccc(F)cc2)o1 | -1 | -45 | 11 | 43 | 3 | 4 | nt | nt
SMILES | HGIII-sPLA2 inh | M18AAP inhibitor | m5-HT2A agonist | Hep lipid drop | NRP1-CendR mod | Arrestin-AP2 inh | sPLA2 confirm | 535nm interf | others
O=c1c2ccccc2cnn1Cc1n[nH]c(=S)n1-c1ccc(F)c(Cl)c1 | 11 | 21 | -4 | 3 | -9 | -27 | nt | nt
O=C(CCn1cnc(-c2ccccc2)c1-c1ccccc1)N/N=C/c1ccccc1O | -26 | -5 | 11 | 6 | -1 | 18 | nt | nt
O=C(Nc1cccs1)Nc1c(F)c(F)cc(F)c1F | 21* | 10 | 0 | -28 | 4 | 4 | -1 | -2
CCN(CC)c1ccc(/C=N/O)cc1 | 3 | -10 | -2 | 31 | 4 | 38 | nt | nt
COc1ccc(-n2cnc3c(N)nc(N)nc32)cc1 | 20* | nt | 0 | nt | 9 | 5 | -2 | -5
O=C(O)C1CSC2c3ccccc3C(=O)N12 (configuration not stated) | 20* | -39 | -3 | 0 | -1 | 10 | 3 | -5
O=C(O)CCCn1c(O)c(C=C2N=c3ccccc3=N2)sc1=S | -12 | -2 | -2 | -2 | -10 | 12 | nt | nt
O=C(NC(=S)NNC(=O)c1ccccc1O)c1cccnc1 | 33* | 5 | -3 | 3 | 8 | -12 | 16 | -4
CCN=c1scc(C)n1/N=C/c1cc(Br)c(O)c(Br)c1 | 22* | 30* | -4 | -4 | -3 | 7 | 21* | 1
CCCCNC(=S)NNC(=O)c1ccc(Br)o1 | 30* | 10 | 1 | -12 | -2 | -13 | 31* | 3 | 535nm interf DR=>122
Cc1ccc(C)c(-n2cc[nH]c2=S)c1 | 20* | 30* | 5 | 6 | -7 | -7 | 8 | -5
O=C1c2c(O)ccc(O)c2C(=O)c2c(NCCNCCO)ccc(NCCNCCO)c21 | 35* | nt | -3 | nt | 19 | 28 | 40* | -21 | 535nm interf DR=>122

Source: PubChem
